Most compounds without a hit are left out; they make up all but 2.3% or so of the library.
TRPC6 inhibitor: mouse TRPC6 channel inhibitors, primary screen, cell-based, HEK293, membrane potential dye; B-score at 10 µM; Short transient receptor potential channel 6 (Mus musculus), Q61143; 1.1% of 310,000 active; ACh-evoked depolarization; active compounds read low;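 active = B-score under library mean minus 3 SD, initial fluorescence not abnormally high, positive integrated signal ratio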;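 note: B-score derived from integrated fluorescence ratio over the kinetic read; more negative B-score means stronger inhibition of depolarization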
TRPC4 act: activators of mouse TRPC4 channel, primary screen, Fluo4 calcium, HEK293 TRPC4beta/mu-opioid cells. Short transient receptor potential channel 4 (Mus musculus), Q9QUQ5. Fluo4 calcium fluorescence; active compounds read high. B-score at 10 µM. 0.49% of 310,000 active. AID 2237, 2010;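 active = B-score above 5 SD of library B-scores, and initial fluorescence ratio not above library mean plus 5 SD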;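 note: positive B-score marks a calcium rise read as TRPC4 activation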
Target sequence (Q9QUQ5 whole entry, looked up): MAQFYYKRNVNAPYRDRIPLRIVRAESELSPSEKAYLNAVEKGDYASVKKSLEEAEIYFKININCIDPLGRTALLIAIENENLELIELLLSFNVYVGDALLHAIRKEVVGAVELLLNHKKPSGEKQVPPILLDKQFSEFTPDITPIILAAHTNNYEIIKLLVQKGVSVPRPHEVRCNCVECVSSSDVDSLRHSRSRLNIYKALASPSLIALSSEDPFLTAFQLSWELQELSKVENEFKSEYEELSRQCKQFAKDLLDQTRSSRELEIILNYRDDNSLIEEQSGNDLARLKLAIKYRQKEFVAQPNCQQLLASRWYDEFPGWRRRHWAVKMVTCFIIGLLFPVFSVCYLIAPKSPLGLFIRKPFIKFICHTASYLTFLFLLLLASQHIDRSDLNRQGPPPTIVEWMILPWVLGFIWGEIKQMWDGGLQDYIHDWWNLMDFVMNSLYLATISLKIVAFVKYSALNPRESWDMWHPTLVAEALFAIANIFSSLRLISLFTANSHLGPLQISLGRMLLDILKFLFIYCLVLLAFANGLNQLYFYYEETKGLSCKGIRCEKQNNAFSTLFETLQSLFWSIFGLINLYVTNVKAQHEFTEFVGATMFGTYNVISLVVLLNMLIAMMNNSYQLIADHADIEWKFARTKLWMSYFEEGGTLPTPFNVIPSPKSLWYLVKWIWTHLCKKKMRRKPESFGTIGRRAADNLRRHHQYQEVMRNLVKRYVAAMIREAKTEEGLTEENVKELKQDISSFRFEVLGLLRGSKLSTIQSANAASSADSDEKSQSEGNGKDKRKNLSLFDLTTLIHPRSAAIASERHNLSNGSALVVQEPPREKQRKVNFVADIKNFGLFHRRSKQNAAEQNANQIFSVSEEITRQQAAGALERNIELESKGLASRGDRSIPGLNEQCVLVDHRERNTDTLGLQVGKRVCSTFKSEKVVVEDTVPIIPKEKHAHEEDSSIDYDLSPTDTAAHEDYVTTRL
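Assay system: HEK293 stable line with TRPC4beta plus mu-opioid receptor; schedule: 45 min room-temperature Fluo4 loading, 110 s read; technique: kinetic Fluo4 calcium fluorescence; evaluation: integrated baseline-normalised fluorescence ratio, converted to per-well B score; controls: buffer (low) and maximal DAMGO (high)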
TRPC6 act: mouse TRPC6 channel activators, primary screen, cell-based, HEK293, membrane potential dye; Short transient receptor potential channel 6 (Mus musculus), Q61143; HEK293-TRPC6 membrane potential dye fluorescence; active compounds read high; B-score at 10 µM; 0.13% of 310,000 active;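 active = B-score of the integrated fluorescence ratio above library mean plus 3 SD, and starting fluorescence ratio within library mean plus 5 SD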;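 note: higher score means more depolarization so channel activation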
TRPC4 potent: positive allosteric modulators of TRPC4, primary screen, cell-based, mouse TRPC4beta, HEK293 mu-opioid, Fluo-4 calcium; Short transient receptor potential channel 4 (Mus musculus), Q9QUQ5; DAMGO EC20, Fluo-4 Ca2+ flux; active compounds read high; B-score at 10 µM; 0.42% of 310,000 active; AID 2227, 2009;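 active = B-score of calcium response area above 5 SD of library B-scores, with initial fluorescence ratio within 5 SD of library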;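 note: B-score of integrated fluorescence ratio over time as area under calcium response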
TRPC4 block: inhibitors of mouse TRPC4 channel, primary screen, Fluo4 calcium, HEK293 TRPC4beta/mu-opioid cells | DAMGO-evoked Fluo4 calcium flux; active compounds read low | Short transient receptor potential channel 4 (Mus musculus), Q9QUQ5 | 0.39% of 300,000 active | B-score at 10 µM;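 active = B-score over 3 SD under the library average, no early fluorescence shift, positive overall ratio signal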
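Assay system: Stable TRPC4beta/mu-opioid receptor HEK293 cells | Reagent: DAMGO in two steps, submaximal then maximal | Compound dosing: Single concentration per test compound | Signal: Fluo4 Ca2+ flux fluorescence | Evaluation: Per-well B score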
HEK293 MPD ctr: parental HEK293 membrane potential modulation, confirmation, counter-screen for TRPC6 modulator project, cell-based; shares compounds with TRPC6 inhibitor; membrane potential dye fluorescence; membrane potential signal change, % at 10 µM; AID 488924, 2010; 51% of 2,400 active;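 active = membrane potential signal moves up or down beyond 5 SD from buffer-only wells, on both duplicate plates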
HEK293 MPD ctr 2: second counter-screen for TRPC6 modulators: effect in parental HEK293 cells; 14% of 2,400 active; inhibition, % at 10 µM; shares compounds with TRPC6 inhibitor; membrane potential dye fluorescence; after compound, maximal acetylcholine stimulation;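 active = membrane potential signal drops by more than 5 SD from the mean control signal, in both duplicate plates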;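 note: plate controls were acetylcholine ECmax control wells for no effect and buffer only wells for full effect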
TRPC4 ctr mod: TRPC4 modulation by TRPC6 hit compounds, confirmation, selectivity assay for TRPC6 modulator project, cell-based, HEK293 TRPC4/mu-opioid, membrane potential dye, mouse | shares compounds with TRPC6 inhibitor | AID 488927, 2010 | percent change from control (negative = decrease, positive = increase), % at 10 µM | 69% of 2,400 active | membrane potential fluorescence;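 active = membrane potential signal moved up or down beyond 5 SD of buffer control wells, in both duplicate plates, actives on both sides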;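 note: plate controls were assay buffer wells for no effect and DAMGO maximal-effect wells for full effect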
TRPC4/MOR inh 2: second check of whether TRPC6 modulators also affect mouse TRPC4 | inhibition, % at 10 µM | 55% of 2,400 active | AID 488928 | HEK293 TRPC4/mu-opioid, membrane potential dye fluorescence; stimulated with maximal-effect DAMGO | shares compounds with TRPC6 inhibitor;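 active = drop in membrane potential signal beyond 5 SD of the control wells in both duplicate plates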;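 note: TRPC4 counter screen for TRPC6 hits run under conditions tuned for TRPC6 not TRPC4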
TRPC6 block conf: mouse TRPC6 channel inhibitors, confirmation, HEK293 cells, membrane potential dye, duplicate. ACh-evoked depolarization. inhibition, % at 10 µM. 43% of 3,300 active. shares compounds with TRPC6 inhibitor. AID 488960, 2010;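 active = fluorescence ratio falls more than 5 SD below the full-stimulation control mean, in both duplicate runs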;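 note: integrated fluorescence ratio of peak minus minimum over baseline after agonist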
TRPC6 act confirm: mouse TRPC6 channel activators, confirmation, HEK293 cells, membrane potential dye, duplicate. shares compounds with TRPC6 inhibitor. HEK293-TRPC6 membrane potential dye fluorescence, FDSS. activation, % at 10 µM. 11% of 2,800 active;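 active = ratio signal rise beyond 5 SD above unstimulated control wells' mean, seen in both duplicate runs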;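 note: plate controls were buffer EC0 wells for no effect and acetylcholine ECmax response for full effect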
* = called active by the depositor; i = inactive; nt = no result given.

SMILES | TRPC6 inhibitor | TRPC4 act | TRPC6 act | TRPC4 potent | TRPC4 block | HEK293 MPD ctr | HEK293 MPD ctr 2 | TRPC4 ctr mod | TRPC4/MOR inh 2 | TRPC6 block conf | TRPC6 act confirm
COc1ccc(C2=NOC(CNC(=S)N3CCOCC3)C2)cc1 (stereo not given) | i | i | i | i | i | nt | nt | nt | nt | nt | nt
CCNc1nc(N2CCCCC2)nc(-n2nnc(C(=O)OCC)c2C)n1 | i | i | 12* | i | i | i | i | 112%* | 80%* | i | 68%*
CC(=O)c1nnn(-c2nc(N)nc(N(c3ccccc3)c3ccccc3)n2)c1C | i | i | i | i | i | nt | nt | nt | nt | nt | nt
COc1ccc(COCC(O)CN2CCC(CN3C(=O)c4cccc5cccc(c45)C3=O)CC2)cc1OC (stereo not given) | -5.8* | i | i | i | i | -147%* | i | -30%* | 88%* | 69%* | i
Cc1nc2cc(C(F)(F)F)ccc2n1C1CCN(CC(=O)N2CCOCC2)CC1 | -5.2* | i | i | i | i | i | i | i | i | i | i
CCCCn1c(N)c(N(CC(C)C)C(=O)c2cc(-c3ccc(F)cc3)nc3ccccc23)c(=O)[nH]c1=O | i | i | i | i | i | nt | nt | nt | nt | nt | nt
CCN(CCCNc1ncnc2nc[nH]c12)c1cccc(C)c1 | -6.3* | i | i | i | i | i | i | i | i | i | i
COc1ccccc1-c1ccc(/C=C2\C=CC(=O)O2)o1 | i | i | 31* | i | i | 706%* | i | 204%* | i | i | 121%*
CCc1nc(N=C(N)N)nc2ccccc12 | i | i | i | i | i | nt | nt | nt | nt | nt | nt
Cn1c(-c2ccc3c(c2)OCO3)cnc1NCc1ccc(Cl)cc1 | -6.2* | i | i | i | i | i | i | i | 76%* | 48%* | i
Cc1cccc(OCCCCN2CCNCC2)c1 | i | i | i | i | i | nt | nt | nt | nt | nt | nt
COc1ccc(CNC(=O)C2CCN(S(=O)(=O)c3cccc4nsnc34)CC2)cc1 | i | i | i | i | i | nt | nt | nt | nt | nt | nt
CN(Cc1ccccc1)Cc1nc2c(c(=O)n(C)c(=O)n2C)n1Cc1ccc(F)cc1 | i | i | i | i | i | nt | nt | nt | nt | nt | nt
O=C(C1CCCN(Cc2ccc(F)cc2)C1)N1CCCCC1 (stereo not given) | i | i | i | i | i | nt | nt | nt | nt | nt | nt
Cc1ccc2sc(N(CCCN(C)C)C(=O)c3ccc(Br)s3)nc2c1C | -6.5* | i | i | i | i | i | i | -20%* | 80%* | i | i
Cc1ccc2c(c1)C1CN(C)CCC1N2C(=O)COc1ccc(N(C)S(=O)(=O)c2cccs2)cc1 (stereo not given) | -6* | i | i | i | i | i | i | -22%* | 76%* | 53%* | i
CN(C)CCCN(C(=O)c1cc(Cl)sc1Cl)c1nc2cc3c(cc2s1)OCO3 | -5.1* | i | i | i | i | i | 55%* | i | 91%* | 61%* | i
CCOc1cc(C2Nc3cccc4cccc(c34)N2)ccc1O | -5.9* | i | i | i | i | -122%* | i | -28%* | 57%* | 41%* | i
CCOC(=O)c1cc2c(=O)n3ccccc3nc2n(Cc2ccccc2)c1=N | -7.9* | i | i | i | i | -146%* | i | -32%* | 42%* | i | i
Cc1ccc(OCCn2ccnc2)c([N+](=O)[O-])c1 | i | i | i | i | i | nt | nt | nt | nt | nt | nt
CCCC(=O)NC(c1ccc2c(c1)OCO2)c1cc(Cl)c2cccnc2c1O (stereo not given) | -5.8* | i | i | i | i | 118%* | i | i | i | i | i
Cc1cccc(NS(=O)(=O)c2cc(C(=O)N3CCN(C)CC3)ccc2C)c1 | i | i | i | i | i | nt | nt | nt | nt | nt | nt
COc1ccc(CCNC(=O)c2cc3c(=O)n4ccccc4nc3n(CCCN3CCOCC3)c2=N)cc1OC | i | i | i | i | i | nt | nt | nt | nt | nt | nt
COc1ccc(NC(=S)N(CCCN2CCN(C)CC2)Cc2cccs2)cc1 | i | i | i | i | i | nt | nt | nt | nt | nt | nt
CCOC(=O)c1c(C)n(-c2ccccc2)c2ccc(O)cc12 | i | i | i | i | i | nt | nt | nt | nt | nt | nt
SMILES | TRPC6 inhibitor | TRPC4 act | TRPC6 act | TRPC4 potent | TRPC4 block | HEK293 MPD ctr | HEK293 MPD ctr 2 | TRPC4 ctr mod | TRPC4/MOR inh 2 | TRPC6 block conf | TRPC6 act confirm
COc1ccccc1CNCC(=O)Nc1ccc(C#N)cc1 | i | i | i | i | i | nt | nt | nt | nt | nt | nt
COC(=O)c1ccc(CN2CCC(n3nccc3NC(=O)C3CC3)CC2)cc1 | i | i | i | i | i | nt | nt | nt | nt | nt | nt
c1ccc2c(c1)nc(N1CCCCCC1)c1ccccc12 | i | i | i | i | i | nt | nt | nt | nt | nt | nt
CCN1CCN(c2cc(C)c3cc(NC(=O)c4cccs4)ccc3n2)CC1 | -5.3* | i | i | i | i | i | i | i | i | i | i
Nc1nc(NCCCN2CCOCC2)nc(Nc2cccc(Cl)c2)c1[N+](=O)[O-] | -5.6* | i | i | i | i | i | i | -18%* | 86%* | 52%* | i
CN(C)c1ccc2c3c(ccc(N(C)C)c13)C(=O)OC2 | -6* | i | i | i | i | -408%* | i | -68%* | 44%* | i | i
